pIC50: −log10 of the molar value. Blank lines part the entries; values can stand above or below the compound they belong to. Activity calls are given as the source filed them. The rule behind the calls is not given here.
Columns and labels:
Physalis ixocarpa [1] = experiment: Effect on biomass production in Physalis ixocarpa assessed as plant dry weight at 200 uM measured 14 days post compound application relative to untreated control; format: functional
Outline: (§1)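 Greenhouse-grown plants (pots, watered daily, 25 to 30 °C) of similar size, sprayed at 15 (P. ixocarpa) or 18 (L. perenne) days after emergence. Compound taken from a 20 mM DMSO stock into aqueous 0.05% w/v Tween-20; controls were sprayed with water containing the same DMSO and Tween-20. Plants harvested at ground level, oven-dried at 65 °C to constant weight, then weighed.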

Lolium perenne [2] = experiment: Effect on photosynthetic efficiency in Lolium perenne (perennial ryegrass) assessed as increase in PI(abs) transients at 100 uM measured 72 hr post compound application; format: functional
Outline: (§2)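 Greenhouse L. perenne sprayed 18 days after emergence (20 mM DMSO stock diluted into 0.05% Tween-20; vehicle-sprayed controls). Leaves dark-adapted 15 min, then excited with 3000 μmol photons m-2 s-1 red light (650 nm) from three LEDs. OJIP transients recorded at room temperature with a Handy PEA. PI(abs) and other parameters are shown on radar plots normalized to control.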

Physalis ixocarpa [3] = experiment: Inhibition of photosynthetic efficiency in Physalis ixocarpa intact leaves assessed as reduction in chlorophyll a fluorescence transients at 200 uM measured 48 hr post compound application; format: functional
Outline: (§3)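 P. ixocarpa plants sprayed 15 days after emergence (greenhouse, 25-30 °C; 20 mM DMSO stock diluted into 0.05% Tween-20; vehicle-sprayed controls). Leaves dark-adapted 15 min, then excited with 650 nm red LED light at 3000 μmol photons m-2 s-1. Chl a OJIP transients recorded with a Handy PEA at room temperature. PI(abs) is normalized to control; K-, J- and I-bands come from variable fluorescence difference curves; five replicates.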

Lolium perenne [4] = experiment: Effect on biomass production in Lolium perenne (perennial ryegrass) assessed as plant dry weight at 200 uM measured 14 days post compound application relative to untreated control; format: functional; outline: as §1
Spinacia oleracea [5] = experiment: Inhibition of uncoupled electron transport from water to MV in Spinacia oleracea (spinach) leaves chloroplasts at 50 to 300 uM using Clark type electrode system based method; format: functional, organism-based
Outline: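 Water-to-MV electron transport measured with a Clark electrode in the basal medium (20 μg Chl/mL, 50 μM MV, 15 mM tricine-KOH pH 8.0, 1 min illumination), with 6 mM NH4Cl added as uncoupler.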

Lolium perenne [6] = experiment: Effect on biomass production in Lolium perenne (perennial ryegrass) assessed as plant dry weight at 100 uM measured 14 days post compound application relative to untreated control; format: functional; outline: as §1
Spinacia oleracea [7] = experiment: Increase in Magnesium-transporting ATPase activity in Spinacia oleracea (spinach) leaves chloroplasts thylakoids at 300 uM
Outline: (§4)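 Spinach chloroplasts were isolated in 350 mM sorbitol, 5 mM ascorbate, 20 mM MES pH 6.5, centrifuged at 3000g for 60 s, washed, and resuspended in 35 mM HEPES pH 7.6. Light-triggered Mg2+-ATPase activity of thylakoid membranes was measured as released inorganic phosphate. Ammonium chloride served as positive control.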

Physalis ixocarpa [8] = experiment: Inhibition of photosynthetic efficiency in Physalis ixocarpa intact leaves assessed as effect on OJIP transients at 100 uM measured 24 hr post compound application; format: functional, organism-based; outline: as §3
Spinacia oleracea [9] = experiment: Increase in Magnesium-transporting ATPase activity in Spinacia oleracea (spinach) leaves chloroplasts thylakoids at 100 uM; outline: as §4
Lolium perenne [10] = experiment: Effect on photosynthetic efficiency in Lolium perenne (perennial ryegrass) assessed as increase in OJIP transients at 100 uM measured 72 hr post compound application; format: functional; outline: as §2
Lolium perenne [11] = experiment: Inhibition of photosynthetic efficiency in Lolium perenne (perennial ryegrass) assessed as effect on OJIP transients at 100 uM measured 24 to 48 hr post compound application; format: functional, organism-based; outline: as §2
Physalis ixocarpa [12] = experiment: Inhibition of photosynthetic efficiency in Physalis ixocarpa intact leaves assessed as increase in chlorophyll a fluorescence transients at 100 uM measured 72 hr post compound application; format: functional, organism-based; outline: as §3
Spinacia oleracea [13] = experiment: Increase in Magnesium-transporting ATPase activity in Spinacia oleracea (spinach) leaves chloroplasts thylakoids at 200 uM; outline: as §4
Lolium perenne [14] = experiment: Inhibition of photosynthetic efficiency in Lolium perenne (perennial ryegrass) at 200 uM measured 24 to 72 hr post compound application; format: functional; outline: as §2
Physalis ixocarpa [15] = experiment: Inhibition of photosynthetic efficiency in Physalis ixocarpa intact leaves assessed as reduction in PI(abs) level at 100 uM measured 48 hr post compound application; format: functional; outline: as §3
Physalis ixocarpa [16] = experiment: Effect on biomass production in Physalis ixocarpa assessed as plant dry weight at 100 uM measured 14 days post compound application relative to untreated control; format: functional; outline: as §1
Physalis ixocarpa [17] = experiment: Inhibition of photosynthetic efficiency in Physalis ixocarpa intact leaves assessed as increase in chlorophyll a fluorescence transients at 100 uM measured 48 hr post compound application; format: functional; set-up: scale not given: the % may be the effect or the level left; outline: as §3
Physalis ixocarpa [18] = experiment: Inhibition of photosynthetic efficiency in Physalis ixocarpa intact leaves assessed as reduction in PI(abs) level at 200 uM measured 48 hr post compound application; format: functional; outline: as §3
Spinacia oleracea [19] = experiment: Inhibition of photophosphorylation in Spinacia oleracea (spinach) leaves chloroplasts by titrimetry; format: functional; conditions: read-out: I50
Outline: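 Intact spinach chloroplasts (20 μg Chl/mL) were osmotically broken in 3 mL of weakly buffered medium: 100 mM sorbitol, 10 mM KCl, 5 mM MgCl2, 0.5 mM KCN, 1 mM tricine-KOH pH 8.0, 50 μM MV and 1 mM ADP. ATP synthesis was taken from the medium alkalization rate in the linear part of illumination, calibrated by HCl back-titration, as μmol ATP (mg Chl)-1 h-1. I50 was obtained from concentration-activity plots; three replicates.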

Spinacia oleracea [20] = experiment: Inhibition of phosphorylating noncyclic electron transport from water to MV in Spinacia oleracea (spinach) leaves chloroplasts at 50 to 300 uM using Clark type electrode system based method; format: functional
Outline: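 Clark-electrode measurement of water-to-MV electron flow in the basal medium (sorbitol, KCl, MgCl2, 0.5 mM KCN, 50 μM MV, 15 mM tricine-KOH pH 8.0; 20 μg Chl/mL; 1 min light), with 1 mM ADP and 3 mM KH2PO4 added.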

Lolium perenne [21] = experiment: Inhibition of photosynthetic efficiency in Lolium perenne (perennial ryegrass) assessed as effect on OJIP transients at 200 uM measured 72 hr post compound application; format: functional, organism-based; outline: as §2
Spinacia oleracea [22] = experiment: Effect on photosynthesis efficiency in Spinacia oleracea (spinach) leaves freshly lysed chloroplasts assessed as change in chlorophyll a fluorescence at 150 to 450 uM; format: functional
Outline: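 Freshly lysed spinach thylakoids (20 μg Chl) were placed on filter paper with a dot-blot apparatus and dipped in 3 mL basal electron transport medium without MV, containing compound. After 5 min dark adaptation, fluorescence was excited with 3000 μmol m-2 s-1 650 nm LED light (2 s pulse) at room temperature. Wt = (Ft−F0)/(FJ−F0), difference from control used for K-band; five replicates.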

Spinacia oleracea [23] = experiment: Inhibition of basal electron transport from water to MV in Spinacia oleracea (spinach) leaves chloroplasts at 50 to 300 uM using Clark type electrode system based method; format: functional, organism-based

Activity (Spinacia oleracea [7]): 123%
Activity (Spinacia oleracea [9]): 110%
Activity (Spinacia oleracea [13]): 112%
pIC50 (Spinacia oleracea [19]): 4.09
SMILES: C[C@H]1[C@@H](O)CC[C@@H]2[C@]1(C)CC[C@H]1[C@@]2(C)CC[C@@]2(C)[C@@H]3CC(C)(C)CC[C@]3(C)CC[C@]12C [EPIFRIEDELINOL]
Activity (Physalis ixocarpa [1]): 101.3%
Activity (Lolium perenne [2]): 10%
inhibition at 200 µM (Physalis ixocarpa [3]): 10%
Activity (Lolium perenne [4]): 91.2%
inhibition (Spinacia oleracea [5]): inactive
Activity (Lolium perenne [6]): 79.6%
inhibition (Physalis ixocarpa [8]): inactive
Activity (Lolium perenne [10]): 20%
inhibition (Lolium perenne [11]): inactive
Activity (Physalis ixocarpa [12]): Active
inhibition at 200 µM (Lolium perenne [14]): 12%
inhibition at 100 µM (Physalis ixocarpa [15]): 40%
Activity (Physalis ixocarpa [16]): 23.2%
Activity (Physalis ixocarpa [17]): 10%
inhibition at 200 µM (Physalis ixocarpa [18]): 15%
inhibition (Spinacia oleracea [20]): inactive
inhibition (Lolium perenne [21]): inactive
Activity (Spinacia oleracea [22]): Active
inhibition (Spinacia oleracea [23]): inactive

pIC50 (Spinacia oleracea [19]): 3.74
SMILES: C[C@H]1C(=O)CC[C@@H]2[C@]1(C)CC[C@H]1[C@@]2(C)CC[C@@]2(C)[C@@H]3CC(C)(C)CC[C@]3(C)CC[C@]12C [FRIEDELINE]
